Test results reported in ChEMBL document CHEMBL1159058, “Triazoloacridin-6-ones as novel inhibitors of the quinone oxidoreductases NQO1 and NQO2” (Bioorg Med Chem, 2010).

Experiments:
[1] = target: T1, Ribosyldihydronicotinamide dehydrogenase [quinone] (Homo sapiens, UniProt P16083); experiment: Inhibition of human recombinant NQO2 by spectrophotometry
T1 sequence (P16083 whole entry): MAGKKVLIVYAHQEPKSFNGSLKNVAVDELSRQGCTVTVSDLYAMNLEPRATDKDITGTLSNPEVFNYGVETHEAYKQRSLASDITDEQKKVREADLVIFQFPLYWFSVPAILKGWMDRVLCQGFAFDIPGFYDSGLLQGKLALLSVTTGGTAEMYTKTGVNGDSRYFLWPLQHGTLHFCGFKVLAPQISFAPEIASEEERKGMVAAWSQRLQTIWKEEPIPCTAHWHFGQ
Procedure, shortened: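 Recombinant human NQO2 was diluted in 50 mM phosphate to give about 0.1 absorbance/min. Reaction mix: 50 mM phosphate pH 7.4 with 200 µM NRH as cofactor, 40 µM DCPIP and inhibitor in DMSO (1.0% v/v final), 37 °C. DCPIP reduction was followed at 600 nm.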

HCT-116 [2] = experiment: Cytotoxicity against human HCT116 cells after 24 hrs by MTT assay; format: functional, cell-based; conditions: HCT-116, 24 h
Procedure, shortened: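 HCT116 cells were kept in RPMI 1640 with 10% FCS and 2 mM L-glutamine, plated at 2 × 10³ cells/well, 37 °C, 5% CO₂. Drug was given for 24 h, then removed, and cells regrew 3 days in fresh medium. Read-out was MTT for 4 h, formazan dissolved in DMSO, OD read. IC50 is 50% OD reduction vs untreated/vehicle controls. At least three repeats.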

HCT-116 [3] = experiment: Cytotoxicity against human HCT116 cells after 96 hrs by MTT assay; format: functional, cell-based; conditions: HCT-116, 96 h
Procedure, shortened: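 HCT116 cells were grown in RPMI 1640 with 10% FCS and 2 mM L-glutamine, seeded at 2 × 10³ cells/well, 37 °C, 5% CO₂. Drug exposure was continuous for 4 days at 37 °C. MTT was then added for 4 h and formazan dissolved in DMSO for OD reading. IC50 is 50% OD drop relative to untreated and/or vehicle cells. At least three repeats.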

Nucleic Acid [4] = experiment: Binding affinity to salmon sperm DNA assessed as change in melting temperature at 10 uM under high salt concentration by spectrophotometry; format: nucleic-acid assay; conditions: Salmonidae
Procedure, shortened: (§1)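 Salmon sperm DNA at 20 µg/ml was treated with 10 µM compound at high (physiological) or low salt; the low-salt buffer was 7.5 mM NaH₂PO₄, 1 mM EDTA, pH 7.0. Cuvettes were heated from 37 to 98 °C with A260 read every degree. Tm change is in °C, SD from three independent experiments.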

Nucleic Acid [5] = experiment: Binding affinity to salmon sperm DNA assessed as change in melting temperature at 10 uM under low salt concentration by spectrophotometry; format: nucleic-acid assay; conditions: Salmonidae; procedure, shortened: as §1
Nucleic Acid [6] = experiment: Binding affinity to salmon sperm DNA assessed as melting temperature at 10 uM under low salt concentration by spectrophotometry; format: nucleic-acid assay; conditions: Salmonidae
[7] = target: NAD(P)H dehydrogenase [quinone] 1 (Homo sapiens, UniProt P15559); experiment: Inhibition of human recombinant NQO1 by spectrophotometry
Sequence of NAD(P)H dehydrogenase [quinone] 1 (P15559 whole entry): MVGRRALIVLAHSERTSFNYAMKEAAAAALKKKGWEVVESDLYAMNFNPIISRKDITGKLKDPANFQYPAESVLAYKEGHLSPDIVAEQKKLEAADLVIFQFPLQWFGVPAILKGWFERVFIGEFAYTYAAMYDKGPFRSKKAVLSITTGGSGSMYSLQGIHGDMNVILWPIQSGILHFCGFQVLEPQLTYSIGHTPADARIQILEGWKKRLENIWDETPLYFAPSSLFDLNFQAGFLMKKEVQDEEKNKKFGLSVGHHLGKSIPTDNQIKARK

IC50 [1] [µM]	ΔTm (Nucleic Acid [4]) [°C]	ΔTm (Nucleic Acid [5]) [°C]	Tm (Nucleic Acid [6]) [°C]	IC50 [7] [µM]	SMILES	IC50 (HCT-116 [2]) [µM]	IC50 (HCT-116 [3]) [µM]
0.427	0.23	2	–	–	CC(C)CCNc1ccc2nnn3c4ccccc4c(=O)c1c23	3.2	0.815
0.117	0.45	0.1	–	–	C[N+](C)([O-])CCNc1ccc2nnn3c4ccc(Br)cc4c(=O)c1c23	48	12
–	–	8	88	–	COc1cccc2c1C(=O)c1c(O)c3c(c(O)c1C2=O)C[C@@](O)(C(=O)CO)C[C@@H]3O[C@H]1C[C@H](N)[C@H](O)[C@H](C)O1	–	–
1.33	0.08	2.9	83	0.111	COc1ccc2c(c1)c(=O)c1c(NCCN(C)C)ccc3nnn2c31	1	0.333
0.35	0.08	1.7	–	3.93	COc1ccc2c(c1)c(=O)c1c(NCCc3ccccc3)ccc3nnn2c31	12.5	0.711
0.987	0.42	3	–	–	O=c1c2cc(Br)ccc2n2nnc3ccc(NCCCO)c1c32	2.8	0.715
0.098	0.3	0.15	80	–	COc1ccc2c(c1)c(=O)c1c(NCC[N+](C)(C)[O-])ccc3nnn2c31	57	18.8
1.83	0.33	1.7	–	1.8	CN(C)CCNc1ccc2nnn3c4ccccc4c(=O)c1c23	20.5	12.4
1.48	0.2	2.6	–	–	CN(C)CCNc1ccc2nnn3c4ccc(Br)cc4c(=O)c1c23	1.6	0.495
0.483	1.48	3	–	–	O=c1c2ccccc2n2nnc3ccc(NCCCO)c1c32	0.99	0.63
0.098	0.19	0.2	–	–	COc1ccc(Nc2ccc3nnn4c5ccccc5c(=O)c2c34)cc1	1.9	0.63
0.517	0.19	3.2	–	–	COc1ccc2c(c1)c(=O)c1c(NCCCO)ccc3nnn2c31	1.5	0.627
0.783	0.03	2.6	–	–	CN(C)CCNc1ccc2nnn3c4ccc(F)cc4c(=O)c1c23	1.2	0.465
0.167	0.22	0.5	–	–	C[N+](C)([O-])CCNc1ccc2nnn3c4ccccc4c(=O)c1c23	80	23.8
0.767	0.09	1.9	–	–	CC(C)CCNc1ccc2nnn3c4ccc(Br)cc4c(=O)c1c23	27	7
0.567	0.31	1.7	–	3.28	O=c1c2ccccc2n2nnc3ccc(NCCc4ccccc4)c1c32	3.5	0.803
